Laboratory results from PubChem BioAssay AID624368 (Broad Institute, 2012).
Activity calls are given as the source filed them.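 How the source made its calls: active means viability drop with AC50 at most twice the sample's highest valid dose; inconclusive means flat curve with moderate loss, or a poor fit; inactive means the rest.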

Tested on: not listed separately
Assay: viability of MITF-independent A375 cells – cell-based, CellTiter-Glo luminescence, dry powder, set 5, counter-screen for MITF inhibitor project, dose response (AID 624368)
Conditions: A375 viability, CellTiter-Glo ATP luminescence, 24 h; at 35 µM (top of the series)
Procedure, shortened: (§1)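 Signal: ATP luminescence, CellTiter-Glo | System: MITF-independent A375 melanoma cells | Amount: 3000 cells per well | Incubation: 24 h compound exposure, 37 °C | Medium: Phenol red-free DMEM, 10% FBS | Compound: Pinned multi-dose series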

Row | SMILES | activity change, negative = cytotoxicity
1 | NC1=C(NS(=O)(=O)c2ccc(Br)s2)C(=O)c2ccccc2C1=O | 3.75% (inactive)
2 | O=C1C(NS(=O)(=O)c2ccccc2)=C(N2CCCCC2)C(=O)c2ccccc21 | 0.773% (inactive)
3 | O=C1C(Nc2ccccc2)=C(NS(=O)(=O)c2ccccc2[N+](=O)[O-])C(=O)c2ccccc21 | -2.72% (inactive)
4 | O=C1C=C(NS(=O)(=O)c2ccc(Br)cc2)C(=O)c2ccccc21 | 2.29% (inactive)
5 | CCN1CCN(C2=C(NS(=O)(=O)c3ccc(Br)cc3)C(=O)c3ccccc3C2=O)CC1 | 8.86% (inactive)
6 | O=C1C(NS(=O)(=O)c2ccccc2)=C(N2CCOCC2)C(=O)c2ccccc21 | -1.41% (inactive)
7 | CNC1=CC(=O)c2ccccc2C1=O | 3.5% (inactive)
8 | NC1=C(c2ccc(OC(F)(F)F)cc2)C(=O)c2ccccc2C1=O | -3.65% (inactive)

Tested on: A375 viability, CellTiter-Glo ATP luminescence, 24 h
Assay: as above
Conditions: not given
Procedure, shortened: as §1

Row | SMILES | AC50
9 | COC1=C(NS(=O)(=O)c2ccc(Br)cc2)C(=O)c2ccccc2C1=O | > 70 µM (inactive)
10 | O=C(NC1=C(c2ccccc2)C(=O)c2ccccc2C1=O)c1ccco1 | 29.1 µM
11 | CC1CCN(CC(CS(=O)(=O)c2ccc([N+](=O)[O-])cc2)N2CCC(C)CC2)CC1 (configuration not stated) | > 70 µM (inactive)
12 | COC1=C(NS(=O)(=O)c2ccccc2)C(=O)c2ccccc2C1=O | > 70 µM (inactive)
13 | CN1CCN(C2=C(Nc3ccccc3)C(=O)c3ccccc3C2=O)CC1 | > 70 µM (inactive)
14 | COC1=C(Nc2ccccc2)C(=O)c2ccccc2C1=O | > 70 µM (inactive)
15 | O=C1C(NS(=O)(=O)c2ccc(Br)s2)=C(N2CCSCC2)C(=O)c2ccccc21 | > 70 µM (inactive)
16 | O=C1C=C(NS(=O)(=O)c2ccccc2)C(=O)c2ccccc21 | > 70 µM (inactive)
17 | Cc1nc2ccccc2n1/N=C/c1ccc([N+](=O)[O-])s1 | > 70 µM (inactive)
18 | O=C1C(Nc2ccccc2)=C(c2ccccc2)C(=O)c2ccccc21 | > 70 µM (inactive)
19 | O=C1C(NS(=O)(=O)c2cccs2)=C(c2ccccc2)C(=O)c2ccccc21 | > 70 µM (inactive)
20 | CC(=O)N(C)C1=C(N2CCN(C)CC2)C(=O)c2ccccc2C1=O | 24.3 µM
21 | O=C(NC1=C(N2CCOCC2)C(=O)c2ccccc2C1=O)c1ccc(Br)cc1 | > 70 µM (inactive)
22 | O=C1C=C(Nc2ccccc2)C(=O)c2ccccc21 | > 70 µM (inactive)
23 | O=C1C(NS(=O)(=O)c2ccccc2)=C(c2ccccc2)C(=O)c2ccccc21 | > 70 µM (inactive)
24 | COC1=C(NS(=O)(=O)c2cccs2)C(=O)c2ccccc2C1=O | > 70 µM (inactive)
25 | NC1=C(c2ccccc2)C(=O)c2ccccc2C1=O | > 70 µM (inactive)
26 | NC1=CC(=O)c2ccccc2C1=O | > 70 µM (inactive)
27 | O=C1C(Nc2ccccc2)=C(N2CCSCC2)C(=O)c2ccccc21 | > 70 µM (inactive)
28 | CCN1CCN(C2=C(NC(=O)c3ccc(Br)cc3)C(=O)c3ccccc3C2=O)CC1 | 28 µM
29 | NC1=C(NS(=O)(=O)c2cccs2)C(=O)c2ccccc2C1=O | > 70 µM (inactive)
30 | O=C1C(NS(=O)(=O)c2ccc(Br)s2)=C(N2CCOCC2)C(=O)c2ccccc21 | > 70 µM (inactive)

Row | SMILES | AC50
31 | O=C(CNc1cccc2ccccc12)N/N=C/c1ccc([N+](=O)[O-])o1 | > 70 µM (inactive)
32 | C[C@@H](NC1=C(Nc2ccccc2)C(=O)c2ccccc2C1=O)c1ccccc1 | > 70 µM (inactive)
33 | O=C1C(NS(=O)(=O)c2cccs2)=C(N2CCCCC2)C(=O)c2ccccc21 | > 70 µM (inactive)
34 | C=CCNC1=C(N(C)C(C)=O)C(=O)c2ccccc2C1=O | 23 µM
35 | C=CCNC1=C(Cl)C(=O)c2ccccc2C1=O | > 70 µM (inactive)
36 | O=C(NC1=C(N2CCCCC2)C(=O)c2ccccc2C1=O)c1ccc(Br)cc1 | > 70 µM (inactive)
37 | O=C1C(Nc2ccccc2)=C(N2CCOCC2)C(=O)c2ccccc21 | > 70 µM (inactive)
38 | C=CCNC1=C(Nc2ccccc2)C(=O)c2ccccc2C1=O | > 70 µM (inactive)
39 | O=C(NC1=C(N2CCSCC2)C(=O)c2ccccc2C1=O)c1ccc(Br)cc1 | > 70 µM (inactive)
40 | CN1CCN(C2=C(NC(=O)c3ccc(Br)cc3)C(=O)c3ccccc3C2=O)CC1 | 32.2 µM
41 | Cc1ccc(C(=O)NC2=C(c3ccccc3)C(=O)c3ccccc3C2=O)o1 | 32 µM
42 | COc1ccc(S(=O)(=O)N(C(C)=O)c2ccc(OC(C)=O)c3ccccc23)cc1[N+](=O)[O-] | > 70 µM (inactive)
43 | O=C1C(NS(=O)(=O)c2ccc(Br)s2)=C(N2CCCCC2)C(=O)c2ccccc21 | > 70 µM (inactive)
44 | NC1=C(NS(=O)(=O)c2ccccc2)C(=O)c2ccccc2C1=O | > 70 µM (inactive)
45 | O=C1C(Nc2ccccc2)=C(N2CCCCC2)C(=O)c2ccccc21 | > 70 µM (inactive)
46 | CCN(CC)CCNC1=C(Nc2ccccc2)C(=O)c2ccccc2C1=O | > 70 µM (inactive)
47 | O=C1C=C(NS(=O)(=O)c2cccs2)C(=O)c2ccccc21 | > 70 µM (inactive)
48 | CCN1CCN(C2=C(NS(=O)(=O)c3ccc(Br)s3)C(=O)c3ccccc3C2=O)CC1 | > 70 µM (inactive)
49 | NC1=C(NC(=O)c2ccccc2)C(=O)c2ccccc2C1=O | > 70 µM (inactive)
50 | CN1CCN(C2=C(NS(=O)(=O)c3ccc(Br)s3)C(=O)c3ccccc3C2=O)CC1 | > 70 µM (inactive)
51 | CCN(CC)CCCNC1=C(Nc2ccccc2)C(=O)c2ccccc2C1=O | > 70 µM (inactive)
52 | NC1=C(NS(=O)(=O)c2ccc(Br)cc2)C(=O)c2ccccc2C1=O | > 70 µM (inactive)
